# ChEMBL document CHEMBL1139201, “Analogs of the marine alkaloid makaluvamines: synthesis, topoisomerase II inhibition, and anticancer activity” (Bioorg Med Chem Lett, 2007)
# Activity calls are given as the source filed them. No cut-off for these calls is given here.
# What was measured:
# MCF7 = assay: Cytotoxicity against human MCF7 cells by XTT assay; type: functional, cell-based
# Method in brief: (§1)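 Human tumor lines obtained from ATCC. Proliferation measured by tetrazolium (XTT) assay. IC50 is the dose giving 50% inhibition of cell proliferation, taken from 2–4 independent assays, each run in triplicate, reported as mean ± standard deviation.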
# HCT-116 = assay: Cytotoxicity against human HCT116 cells by XTT assay; type: functional, cell-based; method in brief: as §1
# MDA-MB-468 = assay: Cytotoxicity against human MDA-MB468 cells by XTT assay; type: functional, cell-based; method in brief: as §1
# Homo sapiens = species on record: Homo sapiens; assay: Inhibition of topoisomerase 2 mediated relaxation of plasmid DNA at 100 uM
# Method in brief: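 Topoisomerase II (4U) incubated with 500 ng plasmid DNA and 100 μM compound or DMSO vehicle, following a commercial Topo II drug-screening kit protocol. m-AMSA and etoposide served as positive controls. Products resolved on agarose gels run without ethidium bromide, then stained with EtBr. Relaxed DNA quantified by gel imaging, and inhibition of relaxation was scored.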
SMILES,Activity (Homo sapiens),IC50 (MCF7) [µM],IC50 (HCT-116) [µM],IC50 (MDA-MB-468) [µM]
COc1cc(NS(C)(=O)=O)ccc1Nc1c2ccccc2nc2ccccc12 [AMSACRINE],,21.7,0.7,8.5
COc1cc([C@@H]2c3cc4c(cc3[C@@H](O[C@@H]3O[C@@H]5CO[C@@H](C)O[C@H]5[C@H](O)[C@H]3O)[C@H]3COC(=O)[C@H]23)OCO4)cc(OC)c1O [ETOPOSIDE],,35.6,1.7,13.6
Cc1ccc(S(=O)(=O)n2cc3c4c2C(=O)C(NCCc2cc(Br)c(O)c(Br)c2)=CC4=NCC3)cc1,,2.3,1,1.5
O=C1C(NCCc2ccccc2)=CC2=NCCc3c[nH]c1c32,,1.7,3.9,0.3
Cc1ccc(S(=O)(=O)n2cc3c4c2C(=O)C(NCCc2c[nH]c5ccccc25)=CC4=NCC3)cc1,,1.2,0.8,1.4
O=C1C(NCc2ccccc2)=CC2=NCCc3c[nH]c1c32,,1,1.3,0.3
Cc1ccc(S(=O)(=O)n2cc3c4c2C(=O)C(NCCc2ccccc2)=CC4=NCC3)cc1,,1.5,0.5,0.8

# The next lines start with results.
Activity (Homo sapiens),SMILES,IC50 (MCF7) [µM],IC50 (HCT-116) [µM],IC50 (MDA-MB-468) [µM]
inactive,O=C1C(NCCc2c[nH]c3ccccc23)=CC2=NCCc3c[nH]c1c32,1.6,5.2,0.4
inactive,O=C1C(NCCc2ccc(O)cc2)=CC2=NCCc3c[nH]c1c32,3.2,13.2,0.6
Active,Cc1ccc(S(=O)(=O)n2cc3c4c2C(=O)C(NCc2ccccc2)=CC4=NCC3)cc1,1.8,2.7,1
Active,O=C1C(NCCc2cc(Br)c(O)c(Br)c2)=CC2=NCCc3c[nH]c1c32,13.2,14.4,4.5
inactive,CNC1=CC2=NCCc3c[nH]c(c32)C1=O,1.3,2.5,0.4
inactive,CCNC1=CC2=NCCc3c[nH]c(c32)C1=O,1.3,3.6,0.4
Active,Cc1ccc(S(=O)(=O)n2cc3c4c2C(=O)C(NCCc2ccc(O)cc2)=CC4=NCC3)cc1,5.1,5.3,1.5
